Measured values gathered from unrelated publications.
Compare with care: the assays were run in different laboratories.
Target: Myosin-IIIb (MYO3B, Homo sapiens, UniProt Q8WXR4)
Sequence (Q8WXR4 1-1341, as in one of the studies): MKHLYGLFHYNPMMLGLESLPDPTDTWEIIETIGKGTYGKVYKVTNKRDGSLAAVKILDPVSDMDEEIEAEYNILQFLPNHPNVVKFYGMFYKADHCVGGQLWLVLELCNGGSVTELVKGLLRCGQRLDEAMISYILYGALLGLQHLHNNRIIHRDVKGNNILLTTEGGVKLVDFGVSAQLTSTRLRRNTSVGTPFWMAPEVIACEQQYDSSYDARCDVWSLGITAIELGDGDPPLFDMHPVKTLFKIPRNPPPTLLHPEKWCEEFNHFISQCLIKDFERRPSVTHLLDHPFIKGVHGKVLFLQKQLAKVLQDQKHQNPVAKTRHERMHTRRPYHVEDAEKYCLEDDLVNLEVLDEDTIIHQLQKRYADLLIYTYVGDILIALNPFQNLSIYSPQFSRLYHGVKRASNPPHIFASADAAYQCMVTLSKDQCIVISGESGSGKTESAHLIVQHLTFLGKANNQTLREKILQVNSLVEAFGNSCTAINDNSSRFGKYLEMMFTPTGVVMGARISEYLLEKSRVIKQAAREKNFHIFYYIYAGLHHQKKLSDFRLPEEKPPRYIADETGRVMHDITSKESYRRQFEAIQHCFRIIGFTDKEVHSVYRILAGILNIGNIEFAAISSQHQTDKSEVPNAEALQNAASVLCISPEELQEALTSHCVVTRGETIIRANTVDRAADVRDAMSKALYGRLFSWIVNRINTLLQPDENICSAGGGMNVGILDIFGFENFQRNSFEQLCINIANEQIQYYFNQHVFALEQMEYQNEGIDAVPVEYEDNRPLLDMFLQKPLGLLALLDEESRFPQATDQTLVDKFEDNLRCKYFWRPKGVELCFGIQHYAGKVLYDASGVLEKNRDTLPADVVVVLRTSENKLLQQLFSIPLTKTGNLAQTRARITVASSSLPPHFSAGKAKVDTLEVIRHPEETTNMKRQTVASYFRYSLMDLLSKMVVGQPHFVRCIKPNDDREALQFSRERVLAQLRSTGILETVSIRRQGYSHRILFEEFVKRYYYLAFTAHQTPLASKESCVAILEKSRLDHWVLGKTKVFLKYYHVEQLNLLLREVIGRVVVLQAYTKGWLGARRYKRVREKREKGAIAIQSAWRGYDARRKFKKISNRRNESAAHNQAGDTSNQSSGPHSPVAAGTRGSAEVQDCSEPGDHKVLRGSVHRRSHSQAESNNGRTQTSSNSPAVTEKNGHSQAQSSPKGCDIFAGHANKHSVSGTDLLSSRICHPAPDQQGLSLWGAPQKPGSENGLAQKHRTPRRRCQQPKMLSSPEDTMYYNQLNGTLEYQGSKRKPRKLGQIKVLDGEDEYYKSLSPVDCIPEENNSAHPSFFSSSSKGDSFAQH

SMILES	effect on	method	tested at	remaining binding [%]
Cc1nc(N2CC[C@@H](O)C2)ncc1-c1cc(C(F)(F)F)cc2[nH]ncc12	binding	competition with immobilised ligand	1 µM	93
CC1CCCN1c1nccc(-c2cnn3ncccc23)n1 (stereo not drawn)	binding		1 µM	100
O=C(NCCCN1CCOCC1)c1ccc(Nc2nccc(-c3cc4ccccc4s3)n2)cc1	binding	competition with immobilised ligand	1 µM	100
FC(F)(F)c1ccc2c(c1)nc(-c1cccnc1)n2C1CC1	cell-free assay	competition with immobilised ligand	1 µM	67
O=C(c1ccc(Nc2nccc(-c3cc4ccccc4s3)n2)cc1)N1CCC(N2CCCC2)CC1	binding	competition with immobilised ligand	1 µM	100
C[C@H](c1ccc(F)cc1)N(Cc1cccc(C(=O)O)c1)C(=O)c1cnc2ccccc2c1	binding	competition with immobilised ligand	1 µM	100
O=C(Nc1c[nH]nc1C(=O)NC1CCNCC1)c1cc(F)cc(F)c1	binding	competition with immobilised ligand	1 µM	100
CN(C)c1nccc(-c2cnc3ncccn23)n1	binding		1 µM	79
Nc1ncc2c(n1)-c1c([nH]c3ccc(C#CC4CC4)cc13)CCCC2	binding	competition with immobilised ligand	1 µM	75
CN(C)c1ncc(F)c(-c2cnn3ncccc23)n1	binding		1 µM	100
Cc1cnc(Nc2ccc(C(=O)N3CCC(N4CCCC4)CC3)cc2)nc1-c1cc2ccccc2s1	binding	competition with immobilised ligand	1 µM	100
COc1ncc2cc3ccccc3nc2c1C#N	binding	competition with immobilised ligand	5 µM	96
COc1cnc(Nc2cccc(S(N)(=O)=O)c2)nc1N1CCN(c2ccccc2)CC1	binding	competition with immobilised ligand	1 µM	100
FC(F)(F)Oc1cccc(-c2cnc3ccc(-c4ccncc4)nn23)c1	cell-free assay	competition with immobilised ligand	5 µM	100
CCC(=O)N[C@H]1CC[C@@H](C(=O)N(C)c2ccc(-c3nc4ccccc4o3)cc2)C1	cell-free assay	competition with immobilised ligand	1 µM	98
CN(CCCC(F)(F)F)c1nccc(-c2cnn3ncccc23)n1	binding		1 µM	92
c1cncc(-c2cccc(Nc3nccc(NC4CCCCC4)n3)c2)c1	binding	competition with immobilised ligand	10 µM	100
COc1ccnn2ncc(-c3ccnc(N(C)C)n3)c12	binding		1 µM	100
N#CC1(c2ccccn2)CCN(Cc2cc(C(=O)N3CCCC3)c(=O)n3ccccc23)CC1	cell-free assay	competition with immobilised ligand	1 µM	100
C[C@H]1CCN(c2nccc(-c3cnn4ncccc34)n2)C1	binding		1 µM	100
C[C@@H]1CN(c2cc(-c3n[nH]c4ccc(OC5(C)CC5)cc34)ncn2)C[C@H](C)O1	cell-free assay	competition with immobilised ligand	0.1 µM	89
